Measurements: ChEMBL document CHEMBL1122702, “Radiohalogen-labeled imaging agents. 3. Compounds for measurement of brain blood flow by emission tomography” (J Med Chem, 1984)

How the values were obtained:
Type in all cases: ADME, organism-based
Rattus norvegicus [1] = species: Rattus norvegicus; experiment: The uptake of the 131 I-labeled compound at 30 min was evaluated in rat heart as Percent of injected dose in the total organ; conditions: in vivo, 0.5 h
In short: (§1)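 Male Sprague-Dawley rats (200–300 g, free access to food and water), lightly ether-anesthetized and restrained, received a 0.2 mL saline tail-vein bolus of 10–20 μCi 131I-labeled compound. They were decapitated at the stated time, and organs were excised, weighed and gamma-counted. Percent injected dose was determined against a calibrated external standard made by serial dilution of the injectate. n = 1–4 rats.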

Rattus norvegicus [2] = species: Rattus norvegicus; experiment: The uptake of the 131 I-labeled compound at 5 min was evaluated in rat brain as Percent of injected dose per gram in the organ; conditions: in vivo; in short: as §1
Rattus norvegicus [3] = species: Rattus norvegicus; experiment: The uptake of the 131 I-labeled compound at 5 min was evaluated in rat liver as Percent of injected dose per gram in the organ; conditions: in vivo; in short: as §1
Rattus norvegicus [4] = species: Rattus norvegicus; experiment: The uptake of the 131 I-labeled compound at 30 min was evaluated in rat liver as Percent of injected dose in the total organ; conditions: in vivo, 0.5 h; in short: as §1
Rattus norvegicus [5] = species: Rattus norvegicus; experiment: The uptake of the 131 I-labeled compound at 30 min was evaluated in rat blood as Percent of injected dose per gram in the organ; conditions: in vivo, 0.5 h; in short: as §1
Rattus norvegicus [6] = species: Rattus norvegicus; experiment: The uptake of the 131 I-labeled compound at 30 min was evaluated in rat brain as Percent of injected dose per gram in the organ; conditions: in vivo, 0.5 h; in short: as §1
Rattus norvegicus [7] = species: Rattus norvegicus; experiment: The uptake of the 131 I-labeled compound at 30 min was evaluated in rat liver as Percent of injected dose per gram in the organ; conditions: in vivo, 0.5 h; in short: as §1
Rattus norvegicus [8] = species: Rattus norvegicus; experiment: Ratio of distribution of the [131I]-labeled compound at 30 min in rat lung over uptake in blood; conditions: other tissue, 0.5 h
In short: (§2)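 Male Sprague-Dawley rats (200–300 g, fed ad libitum), ether-anesthetized, got a tail-vein bolus of 0.2 mL saline containing 10–20 μCi 131I compound and were decapitated at the stated time. Organs were weighed and gamma-counted against a serially diluted external standard. Organ/blood ratio was calculated from % dose per gram of organ. Animal numbers per time point were 1–4.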

Rattus norvegicus [9] = species: Rattus norvegicus; experiment: The uptake of the 131 I-labeled compound at 30 min was evaluated in rat heart as Percent of injected dose per gram in the organ; conditions: in vivo, 0.5 h; in short: as §1
Rattus norvegicus [10] = species: Rattus norvegicus; experiment: Ratio of distribution of the [131I]-labeled compound at 5 min in rat lung over uptake in blood; conditions: other tissue; in short: as §2
Rattus norvegicus [11] = species: Rattus norvegicus; experiment: The uptake of the 131 I-labeled compound at 30 min was evaluated in rat kidney as Percent of injected dose per gram in the organ; conditions: in vivo, 0.5 h; in short: as §1
Rattus norvegicus [12] = species: Rattus norvegicus; experiment: The uptake of the 131 I-labeled compound at 5 min was evaluated in rat brain as Percent of injected dose in the total organ; conditions: in vivo; in short: as §1
Rattus norvegicus [13] = species: Rattus norvegicus; experiment: Ratio of distribution of the [131I]-labeled compound at 30 min in rat heart over uptake in blood; conditions: other tissue, 0.5 h; in short: as §2
Rattus norvegicus [14] = species: Rattus norvegicus; experiment: The uptake of the 131 I-labeled compound at 5 min was evaluated in rat liver as Percent of injected dose in the total organ; conditions: in vivo; in short: as §1
Rattus norvegicus [15] = species: Rattus norvegicus; experiment: The uptake of the 131 I-labeled compound at 30 min was evaluated in rat kidney as Percent of injected dose in the total organ; conditions: in vivo, 0.5 h; in short: as §1
Rattus norvegicus [16] = species: Rattus norvegicus; experiment: Ratio of distribution of the [131I]-labeled compound at 30 min in rat liver over uptake in blood; conditions: other tissue, 0.5 h; in short: as §2
Rattus norvegicus [17] = species: Rattus norvegicus; experiment: Ratio of distribution of the [131I]-labeled compound at 5 min in rat brain over uptake in blood; in short: as §2
Rattus norvegicus [18] = species: Rattus norvegicus; experiment: Ratio of distribution of the [131I]-labeled compound at 5 min in rat heart over uptake in blood; conditions: other tissue; in short: as §2
Rattus norvegicus [19] = species: Rattus norvegicus; experiment: Ratio of distribution of the [131I]-labeled compound at 5 min in rat liver over uptake in blood; conditions: other tissue; in short: as §2
Rattus norvegicus [20] = species: Rattus norvegicus; experiment: Ratio of distribution of the [131I]-labeled compound at 30 min in rat brain over uptake in blood; conditions: 0.5 h; in short: as §2
Rattus norvegicus [21] = species: Rattus norvegicus; experiment: The uptake of the 131 I-labeled compound at 5 min was evaluated in rat heart as Percent of injected dose per gram in the organ; conditions: in vivo; in short: as §1
Rattus norvegicus [22] = species: Rattus norvegicus; experiment: The uptake of the 131 I-labeled compound at 5 min was evaluated in rat blood as Percent of injected dose per gram in the organ; conditions: in vivo; in short: as §1
Rattus norvegicus [23] = species: Rattus norvegicus; experiment: Ratio of distribution of the [131I]-labeled compound at 30 min in rat kidney over uptake in blood; conditions: other tissue, 0.5 h; in short: as §2
Rattus norvegicus [24] = species: Rattus norvegicus; experiment: The uptake of the 131 I-labeled compound at 30 min was evaluated in rat brain as Percent of injected dose in the total organ; conditions: in vivo, 0.5 h; in short: as §1
Rattus norvegicus [25] = species: Rattus norvegicus; experiment: The uptake of the 131 I-labeled compound at 30 min was evaluated in rat lung as Percent of injected dose per gram in the organ; conditions: in vivo, 0.5 h; in short: as §1
Rattus norvegicus [26] = species: Rattus norvegicus; experiment: Ratio of distribution of the [131I]-labeled compound at 5 min in rat kidney over uptake in blood; conditions: other tissue; in short: as §2
Rattus norvegicus [27] = species: Rattus norvegicus; experiment: The uptake of the 131 I-labeled compound at 5 min was evaluated in rat kidney as Percent of injected dose in the total organ; conditions: in vivo; in short: as §1
Rattus norvegicus [28] = species: Rattus norvegicus; experiment: The uptake of the 131 I-labeled compound at 5 min was evaluated in rat kidney as Percent of injected dose per gram in the organ; conditions: in vivo; in short: as §1
Rattus norvegicus [29] = species: Rattus norvegicus; experiment: The uptake of the 131 I-labeled compound at 5 min was evaluated in rat heart as Percent of injected dose in the total organ; conditions: in vivo; in short: as §1
Rattus norvegicus [30] = species: Rattus norvegicus; experiment: The uptake of the 131 I-labeled compound at 5 min was evaluated in rat lung as Percent of injected dose per gram in the organ; conditions: in vivo; in short: as §1

Structure (SMILES) | Dose (Rattus norvegicus [1]) [%] | Dose (Rattus norvegicus [2]) [%] | Dose (Rattus norvegicus [3]) [%] | Dose (Rattus norvegicus [4]) [%] | Dose (Rattus norvegicus [5]) [%] | Dose (Rattus norvegicus [6]) [%] | Dose (Rattus norvegicus [7]) [%] | Ratio (Rattus norvegicus [8]) | Dose (Rattus norvegicus [9]) [%] | Ratio (Rattus norvegicus [10]) | Dose (Rattus norvegicus [11]) [%] | Dose (Rattus norvegicus [12]) [%] | Ratio (Rattus norvegicus [13]) | Dose (Rattus norvegicus [14]) [%] | Dose (Rattus norvegicus [15]) [%] | Ratio (Rattus norvegicus [16]) | Ratio (Rattus norvegicus [17]) | Ratio (Rattus norvegicus [18]) | Ratio (Rattus norvegicus [19]) | Ratio (Rattus norvegicus [20]) | also measured
CCCCCCCCCCCCNC(C)Cc1cc(OC)c(I)cc1OC (stereo not given) | 0.27 | 0.047 | 1.2 | 7.9 | 0.16 | 0.022 | 0.53 | 8.1 | 0.19 | 13 | 0.22 | 0.084 | 1.2 | 17 | 0.69 | 3.3 | 0.1 | 1.2 | 2.5 | 0.14 | Dose (Rattus norvegicus [21]): 0.6%; Dose (Rattus norvegicus [22]): 0.48%; Ratio (Rattus norvegicus [23]): 1.4; Dose (Rattus norvegicus [24]): 0.046%; Dose (Rattus norvegicus [25]): 1.3%; Ratio (Rattus norvegicus [26]): 1.2; Dose (Rattus norvegicus [27]): 1.8%; Dose (Rattus norvegicus [28]): 0.58%; Dose (Rattus norvegicus [29]): 1%; Dose (Rattus norvegicus [30]): 6.1%
COc1cc(CC(C)NO)c(OC)cc1I (stereo not given) | 0.24 | 0.69 | 1.5 | 6.6 | 0.16 | 0.63 | 0.72 | 21 | 0.3 | 12 | 1.2 | 1.2 | 1.9 | 8.6 | 2.1 | 4.5 | 3.6 | 3.6 | 9.5 | 3.9 | Dose (Rattus norvegicus [21]): 0.66%; Dose (Rattus norvegicus [22]): 0.19%; Ratio (Rattus norvegicus [23]): 7.5; Dose (Rattus norvegicus [24]): 1.2%; Dose (Rattus norvegicus [25]): 3.3%; Ratio (Rattus norvegicus [26]): 6.8; Dose (Rattus norvegicus [27]): 2.5%; Dose (Rattus norvegicus [28]): 1.4%; Dose (Rattus norvegicus [29]): 0.8%; Dose (Rattus norvegicus [30]): 2%
